Experimental data pooled from the literature.
Lines come from different studies, so protocols differ.
Target: Bone morphogenetic protein receptor type-1A (BMPR1A, Homo sapiens, UniProt P36894)

SMILES | read-out | technique | concentration | remaining binding [%]
c1cnn2ncc(-c3ccnc(N4CCC45COC5)n3)c2c1 | binding | – | 1 µM | 88
C=CC(=O)N1CCC(C(=O)NCC(=O)N2CCN(c3nc(-c4cnc(N)nc4C(F)F)nc(N4CCOCC4)n3)CC2)CC1 | binding | competition with immobilised ligand | 1 µM | 80
Cc1cnc(Nc2ccc(C(=O)N3CCC(N4CCCC4)CC3)cc2)nc1-c1cc2ccccc2s1 | binding | competition with immobilised ligand | 1 µM | 60
COc1cccc(CNC(=O)c2nc3scc(COCc4ccc(C(=O)O)cc4)c3c(=O)[nH]2)c1 | cell-free assay | competition with immobilised ligand | 1 µM | 100
O=C(NCC1CCOCC1)c1n[nH]cc1NC(=O)c1c(F)cccc1F | binding | competition with immobilised ligand | 1 µM | 89
O=C(c1ccc(Nc2nccc(-c3cc4ccccc4s3)n2)cc1)N1CCC(N2CCCC2)CC1 | binding | competition with immobilised ligand | 1 µM | 75
COc1ncc2cc3ccccc3nc2c1C#N | binding | competition with immobilised ligand | 5 µM | 94
CN(C)c1nccc(-c2cnn3ncccc23)n1 | binding | – | 1 µM | 81
CN(C)c1ncnc(-c2ccc3nc(Nc4cc(CN5CCN(C(=O)CC(F)(F)F)CC5)ccn4)[nH]c3c2)c1Cl | cell-free assay | competition with immobilised ligand | 1 µM | 95
C[C@@H](c1ccc(-n2cnc3c(N)ncnc32)cc1)N1CCc2nn(C)c(Cc3ccccc3)c2C1=O | binding | competition with immobilised ligand | 0.1 µM | 100
C[C@@]1(Cc2ccc(C#N)cc2)C(=O)N(c2cc(Cl)cc(Cl)c2)c2ncc(C(=O)NC3(c4nc(C5CCC5)no4)CC3)n21 | binding | competition with immobilised ligand | 1 µM | 100
N[C@@H]1CCN(c2nccc(-c3cnn4ncccc34)n2)C1 | binding | – | 1 µM | 100
O=C(c1ccc(Nc2ncc(Cl)c(-c3ccc(Cl)s3)n2)cc1)N1CCC(N2CCCC2)CC1 | binding | competition with immobilised ligand | 1 µM | 59
CNC(=O)[C@@H]1CC[C@@H](n2c(-c3ccc4cnccc4c3)nc3ccc(C(=O)NCc4cccc(C(N)=O)c4)cc32)C1 | binding | competition with immobilised ligand | 1 µM | 92
CN(c1ccnc(CNc2nc(Nc3ccc4c(c3)CC(=O)N4)ncc2C(F)(F)F)n1)S(C)(=O)=O | binding | competition with immobilised ligand | 1 µM | 89
COc1cnc(Nc2cccc(S(N)(=O)=O)c2)nc1N1CCN(c2ccccc2)CC1 | binding | competition with immobilised ligand | 1 µM | 100
c1ccc(N2CCN(Cc3nc4ccccc4[nH]3)CC2)nc1 | binding | competition with immobilised ligand | 1 µM | 86
CN(C)c1nccc(-c2cnc3ncccn23)n1 | binding | – | 1 µM | 100
FC(F)(F)c1ccc2c(c1)nc(-c1cccnc1)n2C1CC1 | cell-free assay | competition with immobilised ligand | 1 µM | 93
Cc1cnn2ncc(-c3ccnc(N(C)C)n3)c2c1 | binding | – | 1 µM | 100
